In ChEMBL document CHEMBL1137559, “Rational design of 5'-thiourea-substituted alpha-thymidine analogues as thymidine monophosphate kinase inhibitors capable of inhibiting mycobacterial growth” (J Med Chem, 2007) one finds MIC50 and MIC99 data, which are given here for 10 compounds.

In brackets after ≈: the same amount, converted by molar mass.

This test has as its system Mycobacterium tuberculosis variant bovis. Put plainly: Growth inhibition of Mycobacterium bovis BCG 1173P2. Format: functional, Mycobacterium bovis BCG str. Pasteur 1173P2. The method, boiled down: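 Broth microdilution in 7H9 Middlebrook medium with 0.2% glycerol, 0.5% Tween 80 and OADC. Uses two-fold serial dilutions and about 10^5 bacteria/ml, incubated at 37 °C. Resazurin 0.01% was added at day 8 and incubated overnight, then read as OD 570 minus 630 nm. MIC was taken as the lowest concentration preventing the blue-to-pink change.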
Take `Cc1cn([C@@H]2C[C@H](O)[C@@H](CNC(=O)Nc3ccc(Cl)c(C(F)(F)F)c3)O2)c(=O)[nH]c1=O`: the MIC50 – broadly, the lowest concentration that inhibits either 50% of growth or 50% of the strains tested, depending on the study – came to 40 µg/mL (≈ 86.4 µM).

Regarding `Cc1cn([C@@H]2C[C@H](O)[C@@H](CNC(=S)Nc3ccc(Cl)c(C(F)(F)F)c3)O2)c(=O)[nH]c1=O`, the MIC99 (usually an inhibitory concentration at the 99% level, which refers to growth in some studies and to a panel of isolates in others) is 20 µg/mL (≈ 41.8 µM).

The compound `Cc1cn([C@@H]2CC[C@@H](CNC(=S)Nc3ccc(Cl)c(C(F)(F)F)c3)O2)c(=O)[nH]c1=O` registered an MIC99 of 40 µg/mL (≈ 86.4 µM).

For `Cc1cn([C@@H]2C[C@H](O)[C@@H](CNC(=S)NCc3ccc(Cl)c(C(F)(F)F)c3)O2)c(=O)[nH]c1=O`, the MIC99 came to 40 µg/mL (≈ 81.2 µM).

Compound `Cc1cn([C@@H]2C=C[C@@H](CNC(=S)Nc3ccc(Cl)c(C(F)(F)F)c3)O2)c(=O)[nH]c1=O` returned an MIC99 of 100 µg/mL (≈ 217 µM).

As to `Cc1cn([C@@H]2C[C@H](O)[C@@H](CNC(=S)NCCc3ccc(Cl)c(Cl)c3)O2)c(=O)[nH]c1=O`, the MIC99 was 50 µg/mL (≈ 106 µM). This MIC99 lies about 2-fold lower than the previous one.

As for `Cc1cn([C@@H]2C[C@H](O)[C@@H](CNC(=O)Nc3ccc(Cl)c(Cl)c3)O2)c(=O)[nH]c1=O`, the MIC50 was found to be 40 µg/mL (≈ 93.2 µM).

Regarding `Cc1cn([C@@H]2C[C@H](O)[C@@H](CNC(=S)Nc3ccc(Cl)c(Cl)c3)O2)c(=O)[nH]c1=O`, the MIC99 is 25 µg/mL (≈ 56.1 µM).

Consider `Cc1cn([C@@H]2C[C@H](O)[C@@H](CNC(=S)Nc3ccc4c(c3)C(=O)OC43c4ccc(O)cc4Oc4cc(O)ccc43)O2)c(=O)[nH]c1=O`, for which the MIC99 was more than 150 µg/mL.

In turn, `Cc1cn([C@@H]2C[C@H](O)[C@@H](CN)O2)c(=O)[nH]c1=O` registered an MIC99 of more than 40 µg/mL.
